STAT1 act = STAT1 signaling activators, primary screen, cell-based, HTS, luciferase reporter. AID 932, 2007. NIH 3T3 STAT1-luciferase reporter, IFN-gamma, luminescence; 100% = IFN-gamma alone, no compound. activation (% of control), % at 5.5 µM. 200,000 compounds, 2.6% hits;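 active = activation above the screen-wide mean activation plus 3 SD, cut at about 130% in these data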;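 also: raw ratio to IFN-gamma control signal so 100% means no change and 0% no light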
STAT1 inh = STAT1 signaling inhibitors, primary screen, cell-based, HTS, luciferase reporter; NIH 3T3 STAT1-luciferase reporter, IFN-gamma, luminescence; inhibition, % at 5.5 µM; AID 920, 2007; 200,000 compounds, 0.35% hits;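 active = inhibition above a set limit, the mean inhibition across all tested compounds plus 3 SD, cut at about 34% in these data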;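 also: 0% = IFN-gamma with DMSO and 100% = IFN-gamma with 300 µM nifuroxazide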
STAT3 inh = IL-6 driven STAT3 reporter inhibitors, primary screen, U3A cells, luciferase, luminescence, MLSCN library | 190,000 compounds, 0.89% hits | inhibition, % at 5.5 µM | IL-6 STAT3-luciferase reporter; host cell line lacks STAT1 | AID 862, 2007;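 active = inhibition above the mean inhibition across all screened compounds plus 3 SD, cut at about 44% in these data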;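 also: 0% = DMSO only wells and 100% = 100 µM nifuroxazide control wells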
APP 5'UTR act = activators of APP 5'UTR luciferase reporter, primary screen, SH-SY5Y cells; SH-SY5Y APP 5'UTR luciferase reporter, luminescence; zero percent = DMSO vehicle wells; activation, % at 2 µM; 190,000 compounds, 1% hits; AID 1276, 2008;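 active = activation above a set limit, based on mean plus 3 SD of controls, cut at about 140% in these data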
STAT3 act = IL-6 driven STAT3 reporter potentiators, primary screen, U3A cells, luciferase, luminescence, MLSCN library; IL-6 STAT3-luciferase reporter; 100% = signal with IL-6 EC80 alone; activation (% of control), % at 5.6 µM; 190,000 compounds, 0.91% hits; AID 871, 2007;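 active = activation above the screen-wide mean of compound activation plus 3 SD, cut at about 130% in these data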;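 also: 0% = background luminescence of wells with medium and substrate only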
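System – human U3A cells carrying STAT3-luciferase construct · Probe or stimulus – Interleukin-6, 33 ng/mL · Schedule – compound 1 h, then IL-6 6 h at 37 °C · Signal – luminescence from STAT3-driven luciferase reporter · Evaluation – percent of IL-6-only median luminescence · Benchmarks – IL-6-only high control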
NF-kB neuron act = activators of NF-kB expression in neurons, primary screen, cell-based, HTS; human neuronal cells, NF-kB reporter expression; stronger effect = higher value; 190,000 compounds, 1.6% hits; fold change at 12.5 µM; AID 1239, 2008; in the data active = fold change above about 3.3
An asterisk follows results filed as active; x = no result given. Most compounds without a hit are left out; they make up all but 5.1% or so of the library.

SMILES | STAT1 act | STAT1 inh | STAT3 inh | APP 5'UTR act | STAT3 act | NF-kB neuron act
CCc1cccc2c(C(=O)COC(=O)c3ccc([N+](=O)[O-])s3)c[nH]c12 | 78 | 25 | 2 | -1 | 98 | 1
COc1cc(Cl)cc(/C=C/c2ccc3ccccc3n2)c1OC(C)=O | 95 | 7 | -13 | 155* | 108 | 1.1
CC(C)(C)C(=O)c1sc(Nc2ccccc2)nc1N | 150* | -54 | -9 | 64 | 110 | 3.8*
CC(C)n1c(/C=C/c2ccccc2)nc2ccccc21 | 113 | -14 | 9 | 51 | 91 | 1.4
O=C(OCc1nc2ccccc2s1)c1cccc(S(=O)(=O)N2CCOCC2)c1 | 130* | -33 | -40 | 52 | 139* | 0.97
CC(=O)c1c(C)[nH]c(C(=O)Nc2ccc3c(c2)OCCO3)c1C | 138* | -42 | 12 | 193* | 92 | 5.5*
Cc1nc([N+](=O)[O-])c(Br)n1CC(=O)c1ccc(Cl)cc1 | 95 | 5 | 5 | 13 | 101 | 0.85
O=C(NCc1ccccc1)c1cccc(COc2cc(Cl)ccc2Cl)c1 | 135* | -39 | -12 | 21 | 109 | 1.5
O=C(C1=C[C@@H]2[C@H]3C(=O)N(c4ccccc4)C(=O)[C@H]3[C@@H](C(=O)c3ccc(Cl)cc3)N2C=C1)c1ccccc1 | 101 | -1 | 4 | -14 | 101 | 0.93
Cc1ccccc1NC(=O)N1CCCC(c2nc(-c3ccc(C(C)C)cc3)no2)C1 (stereo unspecified) | 135* | -39 | 12 | 112 | 98 | 0.89
O=C(CN1CCN(c2nc(-c3ccccc3)cs2)CC1)NNC(=O)c1ccco1 | 93 | 7 | 8 | 5 | 95 | 0.98
C[C@@H](C(=O)OCC(=O)NCCc1ccc(S(N)(=O)=O)cc1)N1C(=O)C2CCCCC2C1=O (stereo partly specified) | 99 | 0 | 2 | 28 | 99 | 1.1
Cc1cc(C)nc(NC(=O)/C=C/c2ccccc2Cl)c1 | 126 | -28 | -13 | 110 | 111 | 3.2
O=c1c(=NNc2ccccc2Cl)c(=O)c2ccccc12 | 102 | -2 | 27 | 154* | 85 | 0.93
COc1ccc(-n2c(C)nc3c(cnn3-c3ccc(C)cc3)c2=O)cc1 | 98 | 4 | 33 | -5 | 76 | 0.97
NC(=O)c1ccccc1NS(=O)(=O)c1ccccc1 | 100 | 0 | 1 | -7 | 99 | 1.5
O=C(Nc1ccc(N2CCOCC2)cc1)c1cnsn1 | 60 | 44* | 87* | 24 | 31 | 0.58
CNc1nc(-c2ccc(Cl)cc2)cs1 | 132* | -33 | 7 | 83 | 100 | 2.4
Cc1ccc(C(=O)Nc2cccnc2)cc1S(=O)(=O)N1CCOCC1 | 96 | 4 | 6 | -2 | 100 | 1.6
COC(=O)CSc1nc(-c2cccs2)ccc1C#N | 133* | -37 | -4 | 152* | 108 | 7.3*
Cc1ccc(CSc2ccc(-c3ccco3)nn2)cc1 | 125 | -27 | 6 | 71 | 94 | 3.3*
COCCCn1c(SCC(=O)N2CCc3ccccc32)nnc1-c1ccoc1C | 90 | 11 | -36 | 0 | 136* | x
CCOC(=O)c1cnc(SCc2ccc(C(C)(C)C)cc2)nc1N | 101 | -1 | 5 | 20 | 97 | 1.4
CC(OC(=O)c1cc(=O)[nH]c2ccccc12)c1ccccc1 (stereo unspecified) | 116 | -17 | -3 | 26 | 106 | 1.7
Nc1ccccc1SC1CC(=O)N(Cc2ccccc2)C1=O (stereo unspecified) | 93 | 6 | 6 | 4 | 100 | 1.1
CN(C)/C=C1/Oc2c(ccc3ccccc23)C1=O | 109 | -10 | 22 | 1 | 84 | 1.6
Cc1cc(Br)c(OCc2ccc(C(=O)N/N=C3\CC4CC=CC34)cc2)c(Br)c1 (stereo unspecified) | 105 | -5 | -7 | 22 | 104 | 1.3

Screening data: PubChem BioAssay, several laboratories
